# Compound activity as filed in PubChem.
# Sampled rows, rich in hits. Any-hit rate of the full collection: about 4.6%.
# OX1R antag-1 – OX1R (HCRTR1) antagonists, primary screen, fluorescence, CHO/OX1R cells, Fluo-8 calcium, orexin A | Fluo-8 calcium fluorescence | inhibition, % at 5 µM | 330,000 tested, 0.43% active | AID 434989, 2010;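 active = inhibition above its plate's threshold, mean inhibition of all tested compounds on the plate plus 3 SD, cut at about 37% in these data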;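 note: 0% = orexin A challenge wells and 100% = SB-334867-A antagonist wells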
# Target sequence (O43613 whole entry, looked up): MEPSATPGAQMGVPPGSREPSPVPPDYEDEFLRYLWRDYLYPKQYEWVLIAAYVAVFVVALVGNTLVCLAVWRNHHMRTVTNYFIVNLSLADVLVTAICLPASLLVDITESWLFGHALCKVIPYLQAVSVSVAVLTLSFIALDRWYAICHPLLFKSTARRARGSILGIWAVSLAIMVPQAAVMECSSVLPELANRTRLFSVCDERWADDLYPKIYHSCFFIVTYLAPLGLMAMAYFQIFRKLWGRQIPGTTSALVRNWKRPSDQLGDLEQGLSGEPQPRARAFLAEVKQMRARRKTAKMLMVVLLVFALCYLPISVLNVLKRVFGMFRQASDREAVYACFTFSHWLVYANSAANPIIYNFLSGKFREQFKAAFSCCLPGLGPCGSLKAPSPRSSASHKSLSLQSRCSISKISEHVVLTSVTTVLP
# TAAR1 ag – human TAAR1 agonists, primary screen, Fluo-8 calcium fluorescence, CHO RD-HGA16 cells; Trace amine-associated receptor 1 (Homo sapiens), Q96RJ0; vehicle wells 0%, saturating PEA agonist 100%; 360,000 tested, 0.99% active; activation, % at 3 µM;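 active = activation above the mean activation of all test compounds in the run plus 3 SD, cut at about 38% in these data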
#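 System: CHO-derived RD-HGA16 cells with stable Gα16 and human TAAR1 / Times: 17-24 h plating, Fluo-8 75 min 37 °C, 30 min RT / Technique: calcium-sensitive Fluo-8 signal, excitation 470-495, emission 515-575 nm / Measure: % activation relative to PEA EC100 response / Benchmarks: DMSO and PEA EC100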
# GPR7 antagonist – GPR7 receptor antagonists, primary screen, cell-based, fluorescence, single concentration | GPR7-expressing cells, fluorescence antagonist assay | inhibition, % at 4.4 µM | 290,000 tested, 1.1% active | AID 1861, 2009; in the data active = inhibition above about 16%, passing the limit was not always enough;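 note: cells stimulated with the agonist NPW; 0% = agonist with vehicle and 100% = vehicle without agonist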
# CHO parental Ca – ATP-evoked calcium signal inhibitors, parental CHO, primary screen, counter-screen for OX1R antagonist project, cell-based, fluorescence, Fluo-8 calcium dye; inhibition, % at 5.6 µM; 330,000 tested, 0.63% active; parental CHO-K1, ATP-induced calcium, Fluo-8 fluorescence;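 active = inhibition above that plate's mean sample inhibition plus 3 SD, cut at about 26% in these data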;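 note: 0% = ATP-challenged DMSO wells and 100% = DMSO wells without ATP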
#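 Assay system: parental CHO cells; Read-out basis: percent inhibition of ATP-evoked calcium rise, normalized to controls; Benchmarks: ATP and no-ATP DMSO wells; Compound dosing: single nominal dose of 5.6 µM per compound; Signal: Fluo-8 calcium dye fluorescence; Also added: ATP as calcium-mobilizing challenge; Repeats: singlicate.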
# OX1R antag-2 – antagonists of human orexin 1 receptor (OX1R). OX1R-expressing cells, FRET antagonist read-out. 330,000 tested, 1.8% active. Orexin/Hypocretin receptor type 1 (Homo sapiens), O43613. inhibition, % at 6.6 µM; in the data active = inhibition mostly above about 38%, no sharp cut-off; inactive = mostly below about 40%;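 note: 0% = agonist challenge alone and 100% = reference antagonist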
# TAAR1 antagonist – human TAAR1 antagonists, primary screen, Fluo-8 calcium fluorescence, CHO RD-HGA16 cells; antagonist; inhibition, % at 3 µM; 360,000 tested, 1.5% active; AID 624466, 2012;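 active = inhibition above a per-plate cutoff, the mean inhibition of test compounds on that plate plus 3 SD, cut at about 49% in these data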;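 note: 0% = DMSO plus EC80 beta-PEA response and 100% = DMSO alone without agonist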
#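 System: RD-HGA16 CHO cells with stable hTAAR1 and Gα16 | Probe or stimulus: EC80 β-phenethylamine stimulus | Dosing: 3 µM, single point | Times: Dye loading 75 min at 37 °C, then 30 min room temperature | Measured by: Fluo-8 calcium-sensitive fluorescence | Read-out basis: % inhibition of agonist calcium response | Replicates: n of 1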
# TAAR1 ag confirm – human TAAR1 agonists, retest of hits, confirmation, Fluo-8 calcium fluorescence, CHO RD-HGA16 cells | shares compounds with TAAR1 ag | scaled: DMSO 0%, maximal phenethylamine 100% | activation, % at 3 µM | 2,400 tested, 82% active;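 active = activation above a cutoff set at the run's mean compound activation plus 3 SD, cut at about 39% in these data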
# Ga16 ag counter – nonselective calcium mobilization agonists, CHO-Ga16 cells, counter-screen for hTAAR1 agonist project, cell-based, fluorescence, CHO-Ga16 parental line; 2,400 tested, 50% active; activation, % at 3 µM; shares compounds with TAAR1 ag; Fluo-8 calcium fluorescence; normalized to maximal ATP response, DMSO zero;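 active = activation above the run cutoff, the mean activation over all tested wells plus 3 SD, cut at about 12% in these data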;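 note: 0% = DMSO wells and 100% = maximal ATP response on the peak over basal ratio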
# TAAR1 desensitize – TAAR1 desensitization by agonist hits, confirmation, counter-screen for TAAR1 agonist project, cell-based, fluorescence, tachyphylaxis. shares compounds with TAAR1 ag. CHO RD-HGA16 hTAAR1, Fluo-8 calcium, beta-PEA response inhibition. inhibition, % at 3 µM. 2,400 tested, 46% active. AID 651951, 2012;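 active = inhibition above the run cutoff, the mean inhibition of all test compounds plus 3 SD, cut at about 49% in these data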;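 note: beta-PEA stimulus applied at its EC80; loss of beta-PEA calcium signal after compound pretreatment read as receptor desensitization; 0% = DMSO with beta-PEA at EC80 and 100% = DMSO alone without agonist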
# Ga16 antag count – inhibition of ATP-evoked calcium response in CHO-Ga16 cells, counter-screen for TAAR1 agonist project, cell-based, fluorescence. shares compounds with TAAR1 ag. CHO-Ga16 ATP-induced calcium, Fluo-8 fluorescence. inhibition, % at 3 µM. 2,400 tested, 39% active. AID 651952, 2012;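 active = inhibition above the plate's mean compound inhibition plus 3 SD, computed per plate, cut at about 22% in these data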;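 note: 0% = EC80 ATP with DMSO and 100% = DMSO wells without ATP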
# An asterisk follows results filed as active; · = no result given.
SMILES,OX1R antag-1,TAAR1 ag,GPR7 antagonist,CHO parental Ca,OX1R antag-2,TAAR1 antagonist,TAAR1 ag confirm,Ga16 ag counter,TAAR1 desensitize,Ga16 antag count
O=C(O)COCC(=O)NCc1csc2ccccc12,-3.8,51.4*,-7.1,-10.9,1.0,-40.4,54.9*,-0.3,26.3,5.8
COc1ccc(CCn2c(S)nc3ccccc3c2=O)cc1,-27.4,5.9,10.2,-6.8,4.0,-11.4,·,·,·,·
COC(=O)c1ccc(Sc2ccccc2NS(=O)(=O)c2ccc(C)cc2)nc1,-15.4,0.2,-11.7,-9.5,33.2,-9.6,·,·,·,·
CCCCC(=O)NC(=S)NNC(=O)CCc1ccccc1,6.0,64.3*,-6.1,-1.0,14.0,19.2,82.3*,61.8*,40.1,34.5*
CCn1c(=O)c(C(=O)Nc2ncccc2C)c(O)c2ccccc21,-17.2,58.9*,-3.7,-6.3,25.6,13.1,25.0,12.1*,-9.5,4.9
Brc1ccc(NCc2cccc3ccccc23)nc1,-26.8,6.0,-5.5,-14.4,11.3,18.9,·,·,·,·
COc1ccccc1CCNC(=O)C(=O)NCC1OCCN1S(=O)(=O)c1ccc(C)cc1 (stereo not given),-12.9,62.7*,-0.9,-20.5,4.3,37.2,76.4*,1.9,58.1*,4.8
CC(C)CCSc1cc(NCCO)c([N+](=O)[O-])c2nonc12,-21.3,5.5,1.8,-7.6,53.6,-16.3,·,·,·,·
O=C(COc1ccc([N+](=O)[O-])cc1)NNC(=O)Nc1ccccc1F,-0.5,2.3,7.8,3.0,14.9,-20.5,·,·,·,·
O=C1NC2(CCCCC2)C(=O)N1Cc1cccc(C(F)(F)F)c1,-20.3,71.2*,-0.4,-0.9,14.4,-19.0,2.8,0.3,-7.0,9.4
O=C(CN1C(=O)COc2ccccc21)N1CCCC1,-2.2,1.9,9.8,-6.7,3.5,7.2,·,·,·,·
S=c1nc(NCCc2ccccc2Cl)c2ccccc2[nH]1,·,51.6*,-12.6,·,·,45.4,33.4,11.2,20.1,22.3*
CCN(CC)c1ccc(/C=C2/C(=O)c3ccc(C(=O)O)cc3C2=O)cc1,82.7*,264.6*,-0.6,46.1,33.1,102.7*,213.7*,199.3*,105.2*,98.3*
Cc1ccc(S(=O)(=O)NCc2ccc(N3CCN(C(=O)OC(C)(C)C)CC3)cc2)cc1,-8.9,0.3,5.4,-4.1,6.8,-12.3,·,·,·,·
COc1ccc(OC)c(CN2CCN(C(=O)c3ccc(S(=O)(=O)N4CCCCCC4)cc3)CC2)c1,·,1.7,·,·,·,-15.3,·,·,·,·
COC(=O)Cc1c(C)c2ccc(O)c(CNCc3ccc(OC)c(OC)c3)c2oc1=O,·,4.1,-0.3,·,·,-26.4,·,·,·,·
Cc1cc2nc3c(=O)n(C4CCCCC4)c(=O)[nH]c3nc2cc1N,·,56.8*,-12.6,·,·,11.8,28.3,63.7*,27.0,39.3*
